# Assay outcomes (PubChem BioAssay)
# Rows were chosen to be rich in hits. Some 1.7% of all compounds tested hit in one or more screens of this group.
# TPT1 inhibitor = inhibitors of Candida albicans tRNA 2'-phosphotransferase TPT1. inhibition, % at 5 µM. recombinant caTPT1, FP RNA substrate dephosphorylation. hit rate 0.81% among 300,000. AID 1962;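 active = inhibition above the mean of all tested compounds plus 3 SD, set per screening campaign, cut at about 24% in these data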
# CSN inh = blocks human CSN-mediated cullin deneddylation. Purified CSN, SCF-Nedd8-OG deneddylation, fluorescence polarization. inhibition, % at 12.5 µM. hit rate 0.38% among 360,000;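 active = pattern-corrected inhibition above about 35%, with an unprinted fluorescence ratio check between 0.5 and 1.5, limit read from the data, passing the limit was not always enough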
#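 Assay system: Purified human Csn5 enzyme expressed in HEK293T cells | Amount: Enzyme 0.24 nM | Measured by: Fluorescence polarization readout | Medium: Tris/NaCl/DTT buffer, pH 7.5 | Compound dosing: One concentration, 12.5 µM, 0.25% DMSO | Times: 90 min incubation of compound, enzyme and substrate at room temperature | Control set: no-enzyme wells high, enzyme-with-substrate wells low | Read-out: % inhibition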
# IDE cell inh = inhibitors of human insulin-degrading enzyme in cells; hit rate 0.41% among 320,000; inhibition, % at 5.59 µM; HEK cells, FAbetaB cleavage, fluorescence polarization; P14735;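 active = percent inhibition above the average of all tested compounds plus 3 SD, set per screening campaign, cut at about 16% in these data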;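 note: IDE supplied by intact live HEK cells; FP after avidin binding of uncleaved biotin substrate so inhibition keeps polarization high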
# Target sequence (P14735 whole entry, looked up): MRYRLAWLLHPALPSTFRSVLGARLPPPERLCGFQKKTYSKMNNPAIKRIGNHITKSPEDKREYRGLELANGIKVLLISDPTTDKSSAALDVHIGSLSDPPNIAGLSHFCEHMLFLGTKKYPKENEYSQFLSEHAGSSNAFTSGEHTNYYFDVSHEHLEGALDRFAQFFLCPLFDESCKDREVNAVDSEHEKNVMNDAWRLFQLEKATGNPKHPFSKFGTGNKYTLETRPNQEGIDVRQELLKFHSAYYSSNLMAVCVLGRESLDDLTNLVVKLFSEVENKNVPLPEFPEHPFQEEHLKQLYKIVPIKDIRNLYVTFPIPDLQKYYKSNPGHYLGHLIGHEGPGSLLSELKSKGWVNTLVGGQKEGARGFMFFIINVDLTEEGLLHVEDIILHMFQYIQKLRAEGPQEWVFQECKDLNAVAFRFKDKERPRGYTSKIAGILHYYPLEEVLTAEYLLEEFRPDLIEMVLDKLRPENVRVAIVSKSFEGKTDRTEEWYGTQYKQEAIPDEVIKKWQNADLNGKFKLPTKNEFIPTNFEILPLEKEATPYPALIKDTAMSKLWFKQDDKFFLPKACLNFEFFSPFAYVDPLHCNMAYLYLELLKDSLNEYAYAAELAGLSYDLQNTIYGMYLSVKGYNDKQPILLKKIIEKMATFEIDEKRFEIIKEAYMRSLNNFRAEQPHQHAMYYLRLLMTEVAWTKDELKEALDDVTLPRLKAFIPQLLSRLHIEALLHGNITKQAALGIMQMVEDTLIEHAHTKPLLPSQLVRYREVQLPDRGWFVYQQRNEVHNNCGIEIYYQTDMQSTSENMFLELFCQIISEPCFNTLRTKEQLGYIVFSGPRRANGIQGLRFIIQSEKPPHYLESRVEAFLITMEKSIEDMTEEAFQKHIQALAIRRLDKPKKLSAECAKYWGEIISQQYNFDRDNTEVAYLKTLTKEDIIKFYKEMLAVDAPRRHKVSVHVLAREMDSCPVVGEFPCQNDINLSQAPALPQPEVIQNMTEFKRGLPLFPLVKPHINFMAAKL
# TbMetRS inhib = blocks T. brucei methionyl-tRNA synthetase activity | hit rate 0.4% among 360,000 | purified T. brucei MetRS, ATP depletion, Kinase-Glo luminescence | inhibition, % at 11.9 µM;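 active = inhibition above a per-plate cutoff of the control wells' mean inhibition plus 3 SD, cut at about 5.5% in these data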
#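 Material: parasite MetRS enzyme / Replication: singlicate, one well per compound / Signal: luminescence of leftover ATP / Schedule: 2 h aminoacylation at 25 °C after 15 min preincubation / Medium: HEPES-MgCl2-KCl buffer plus DTT, spermine, BSA, pyrophosphatase / Doses: 11.9 µM single point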
# IDE act = activators of human insulin-degrading enzyme in cells | HEK cells, FAbeta-B cleavage, fluorescence polarization; 0% vehicle, 100% cell-free pure enzyme wells | activation, % at 5.96 µM | hit rate 0.073% among 340,000;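 active = activation above the mean of all tested compounds plus 3 SD, set per screening campaign, cut at about 17% in these data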
# HNF4A DNA FP = change in binding of human HNF4 alpha to DNA; hit rate 0.3% among 360,000; P41235; AID 1224865; activity change, % at 10 µM; HNF4a-FITC DNA binding, fluorescence polarization, 1 h; in the data active = activity change above about 30%, passing the limit was not always enough
# IDE cell inh cf = cellular human IDE inhibition, confirmation. inhibition, % at 5.59 µM. hit rate 51% among 1,200. HEK cells, FAbetaB cleavage, fluorescence polarization. shares compounds with IDE cell inh;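 active = mean inhibition across triplicate wells above the cutoff set by the earlier primary insulin-degrading enzyme screen, cut at about 16% in these data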
# HEK293 tox = counter-screen for IDE inhibitors: cytotoxicity in HEK cells | shares compounds with IDE cell inh | HEK293 cytotoxicity, ATP luminescence | inhibition, % at 5.59 µM | hit rate 28% among 1,200 | AID 449730; in the data active = inhibition above about 22%
# TbMetRS confirm = Trypanosoma brucei MetRS inhibition confirmed; shares compounds with TbMetRS inhib; T. brucei MetRS enzyme, luminescence (ATP depletion); inhibition, % at 11.9 µM; hit rate 93% among 1,400; AID 624412; in the data active = inhibition above about 7%
# Jurkat tox = counter-screen for T. brucei MetRS inhibitors: Jurkat cell cytotoxicity | hit rate 12% among 1,400 | AID 624413 | shares compounds with TbMetRS inhib | Jurkat cells viability, ATP luminescence | inhibition, % at 8.3 µM; in the data active = inhibition above about 15%
# TbMetRS FP orth = T. brucei MetRS inhibition, orthogonal assay; hit rate 44% among 1,400; AID 651607; inhibition, % at 11.9 µM; purified T. brucei MetRS, fluorescence polarization; shares compounds with TbMetRS inhib; in the data active = inhibition above about 17%
# A number is an active result; 0 = inactive; - = not tested or not shown.
SMILES,TPT1 inhibitor,CSN inh,IDE cell inh,TbMetRS inhib,IDE act,HNF4A DNA FP,IDE cell inh cf,HEK293 tox,others
Cn1c(N)c(C(=O)CSc2nc(N)cc(N)n2)c(=O)n(C)c1=O,0,0,21,0,0,0,0,0,
COc1cccc(NC(=O)CN(C)C(=O)c2ccc(OCC3CCCO3)cc2)c1 (stereo not given),-,0,-,0,0,0,-,-,
Cc1ccsc1C(=O)OCC(=O)N(Cc1ccccc1)C(C)C,-,0,16,0,0,0,0,0,
COc1ccc(OC)c(NC(=O)COC(=O)CSc2ccc(Cl)cc2)c1,0,0,0,0,0,0,-,-,
CNC(=O)COc1coc(CN2CCN(c3cccc(Cl)c3)CC2)cc1=O,0,0,0,0,0,0,-,-,
C=CCc1cccc(/C=C/c2cc(=O)c3ccccc3[nH]2)c1O,0,0,17,6.4,0,0,0,0,TbMetRS confirm=19;Jurkat tox=15;TbMetRS FP orth=0
CCC(=O)N1CCN(c2nc(-c3ccc(Cl)cc3)cs2)CC1,0,0,18,0,0,0,0,0,
Cc1c(N=C/C=C2\N(C)c3ccccc3C2(C)C)c(=O)n(-c2ccccc2)n1C,0,0,0,0,0,0,-,-,
Cc1c(C(=O)N(CCO)Cc2ccccc2)oc2c(F)cccc12,0,0,0,0,0,0,-,-,
Cc1oc2cc3oc(=O)c(CCC(=O)N4C[C@H]5C[C@@H](C4)c4cccc(=O)n4C5)c(C)c3cc2c1C,0,0,18,0,0,0,0,0,
O=C(COC(=O)COc1ccc(Br)cc1)NC1CCS(=O)(=O)C1 (stereo not given),-,0,-,0,-,0,-,-,
O=C(NCc1ccco1)/C(=C/c1cccc(C(F)(F)F)c1)c1nc2ccccc2[nH]1,0,0,0,0,0,0,-,-,
C=CCc1cc(/C=C2/NC(=S)NC2=O)cc(OC)c1O,0,0,36,0,0,0,88,0,
O=S(=O)(c1cccc(F)c1)N1CCN(c2nc(-c3cccnc3)nc3ccccc23)CC1,-,0,0,0,0,0,-,-,
O=c1[nH]c2ccccc2c(O)c1O,0,0,62,0,0,0,65,0,
Cc1cc(C)c2c(CN3CCN(Cc4ccccc4)CC3)cc(=O)oc2c1C,0,0,0,0,0,0,-,-,
CCN(CC)c1ccc2cc(-c3nc4ccccc4[nH]3)c(=O)oc2c1,0,0,39,0,25,0,26,50,
N#C/C(=C/c1ccc(O)c(O)c1)C(=O)NCc1ccc(Cl)cc1,0,0,24,15,0,0,33,0,TbMetRS confirm=36;Jurkat tox=17;TbMetRS FP orth=0
COCCN(C(=O)CSc1n[nH]c(-c2ccccc2)n1)c1c(N)n(CC(C)C)c(=O)[nH]c1=O,0,0,0,0,0,0,-,-,
CCc1ccc([C@@H]2CC(=O)[C@@H]3CN(S(=O)(=O)c4ccccc4C)[C@H](c4ccc(Cl)cc4)C[C@@H]3N2S(=O)(=O)c2ccc(C)cc2)cc1,-,0,-,0,-,0,-,-,
CC(=O)c1sc2nsc(SCCN3CCCCC3)c2c1N,0,0,0,0,-,0,-,-,
CCOC1=C/C(=C/c2c(N)n3nc(CC(=O)N4CCCC4)sc3nc2=O)C=CC1=O,0,0,30,0,0,0,39,0,
COc1cc(/C=N/Nc2nc3ccccc3[nH]2)cc(OC)c1O,0,0,18,8.5,0,0,0,24,TbMetRS confirm=14;Jurkat tox=30;TbMetRS FP orth=33
O=C(NC1CC1)c1cccc2c1C(=O)c1ccc(N3CCC(Cc4ccccc4)CC3)cc1S2(=O)=O,-,0,40,0,0,0,70,45,
CCC(COC)NCc1cn(-c2ccc(OC)cc2)nc1-c1cccc(F)c1 (stereo not given),0,0,0,0,0,0,-,-,
SMILES,TPT1 inhibitor,CSN inh,IDE cell inh,TbMetRS inhib,IDE act,HNF4A DNA FP,IDE cell inh cf,HEK293 tox,others
O=C(COC(=O)c1ccccc1O)Nc1cccnc1Cl,0,0,0,0,0,0,-,-,
Clc1ccc2[nH]c3c(NCCCN4CCOCC4)ncnc3c2c1,0,0,42,45,0,0,17,0,TbMetRS confirm=56;Jurkat tox=0;TbMetRS FP orth=48
O=C(CSc1nc2c([nH]c3ccccc32)c(=O)n1-c1ccccc1)N1CCOCC1,0,0,0,0,0,0,-,-,
CS(=O)(=O)Nc1nc2n(n1)C(c1ccccc1)C=C(c1ccc(Br)cc1)N2 (stereo not given),0,0,63,0,0,0,79,0,
Cc1cc2cc(C(c3nnnn3Cc3ccccc3)N3CCc4ccccc43)c(=O)[nH]c2cc1C (stereo not given),0,0,16,0,0,0,0,0,
CCOc1cc(/C=C2\SC(=S)N(NS(=O)(=O)c3ccc(C)cc3)C2=O)ccc1O,0,0,35,5.8,0,0,84,0,TbMetRS confirm=11;Jurkat tox=0;TbMetRS FP orth=32
O=C(CSC1=NS(=O)(=O)c2cc(Cl)ccc2N1)c1ccc(Cl)cc1,0,0,0,0,0,0,-,-,
S=C(Nc1ccccc1)Nc1nc2ccccc2n1CCOc1ccc(Br)cc1,0,0,26,0,0,0,0,0,
CCc1sc(C(=O)Nc2cccc(-n3cnnn3)c2)cc1C,-,0,32,0,0,0,19,0,
O=C(Cc1cccc(C(F)(F)F)c1)Nc1cc(S(=O)(=O)N2CCOCC2)ccc1N1CCCC1,-,0,0,0,0,0,-,-,
Cc1nc2ccc3nc(NC(=O)c4ccc5c(c4)OCCO5)sc3c2s1,0,0,0,0,0,0,-,-,
C=CCNc1ncnc2c1[nH]c1ccc(C)cc12,0,0,30,11,0,0,0,35,TbMetRS confirm=22;Jurkat tox=0;TbMetRS FP orth=0
CCCN(CCC)CC(O)Cn1cc(/C=C/C(=O)c2ccccc2)c2ccccc21 (stereo not given),-,0,-,0,0,0,-,-,
COc1ccc2c3c([nH]c2c1)[C@H]1C[C@H]2[C@H](C[C@@H](O)[C@H](OC)[C@H]2C(=O)O)CN1CC3,0,0,0,0,0,0,-,-,
Cc1ccc2nc(NC(=O)CSc3nc4c(c(=O)n3C)SC(C)C4)sc2c1 (stereo not given),0,0,24.6,0,0,0,0,0,
Fc1ccc2[nH]c3c(NCc4ccccc4)ncnc3c2c1,0,0,88,84,0,0,67,59,TbMetRS confirm=92;Jurkat tox=30;TbMetRS FP orth=82
Cc1noc(C)c1C(=O)N1CCC1(C)C(=O)NS(=O)(=O)c1cccc(F)c1 (stereo not given),-,0,-,0,-,0,-,-,
O=C1C=CC(=O)C(C2=C3C(=O)N(CCc4ccccc4)CC(=O)N3CCC2)=C1,0,-,40.1,-,-,-,0,123.8,
